In ChEMBL document CHEMBL1140549, “Rational design of N-alkyl derivatives of 2-amino-2-deoxy-d-glucitol-6P as antifungal agents” (Bioorg Med Chem Lett, 2007):
≈ marks a conversion by molar mass, not a printed value. Calls of active or inactive are those of the source. The rule behind the calls is not given here.

What was measured:
Candida albicans [1] = assay: Drug uptake in Candida albicans assessed as uptake rate per mg dry weight; format: ADME, organism-based; conditions: in vivo
[2] = Inhibition of Candida albicans glucosamine-6P synthase by Elson-Morgan method
How it was run: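 Enzyme was Candida albicans GlcN-6P synthase purified to near homogeneity. Reactions ran in 25 mM phosphate buffer, pH 6.9, with 1 mM EDTA and 1 mM DTT, D-Fru-6P (0.5–7.5 mM) and L-glutamine (0.625–10 mM), plus inhibitor. Product was measured by a modified Elson–Morgan method. IC50 and Ki are means of three experiments, with SD.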

[3] = target: Glucose-6-phosphate isomerase (Saccharomyces cerevisiae S288c) (UniProt P12709); assay: Inhibition of yeast phosphoglucose isomerase upto 20 mM
Chain of Glucose-6-phosphate isomerase (Saccharomyces cerevisiae S288c) (P12709 whole entry): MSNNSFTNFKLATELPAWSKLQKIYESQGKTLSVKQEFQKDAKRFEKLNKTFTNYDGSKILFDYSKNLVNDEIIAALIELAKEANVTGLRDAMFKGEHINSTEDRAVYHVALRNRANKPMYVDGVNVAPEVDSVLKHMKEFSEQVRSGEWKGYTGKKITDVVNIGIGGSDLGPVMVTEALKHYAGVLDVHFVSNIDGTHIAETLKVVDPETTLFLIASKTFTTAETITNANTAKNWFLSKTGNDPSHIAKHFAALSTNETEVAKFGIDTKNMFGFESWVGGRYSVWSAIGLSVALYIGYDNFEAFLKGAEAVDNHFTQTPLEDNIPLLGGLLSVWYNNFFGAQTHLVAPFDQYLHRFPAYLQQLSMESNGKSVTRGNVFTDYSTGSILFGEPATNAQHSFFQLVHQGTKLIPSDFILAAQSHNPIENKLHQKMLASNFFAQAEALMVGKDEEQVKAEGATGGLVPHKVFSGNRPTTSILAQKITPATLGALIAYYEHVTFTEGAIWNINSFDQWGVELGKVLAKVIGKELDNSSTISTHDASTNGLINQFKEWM

Candida albicans [4] = assay: Antifungal activity against Candida albicans by serial dilution microplate method; format: functional
Nakaseomyces glabratus = assay: Antifungal activity against Candida glabrata by serial dilution microplate method; format: functional
Candida tropicalis = assay: Antifungal activity against Candida tropicalis by serial dilution microplate method; format: functional
Saccharomyces cerevisiae [5] = assay: Antimicrobial activity against Saccharomyces cerevisiae AD by serial dilution microplate method; format: functional
How it was run: (§1)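 Saccharomyces cerevisiae AD lacks the seven genes for the main drug-exporting membrane proteins. ADCDR1 is AD transformed with a plasmid carrying the gene for Candida albicans Cdr1p drug exporter. MIC was read by serial dilution in microplates.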

Saccharomyces cerevisiae [6] = assay: Antimicrobial activity against Saccharomyces cerevisiae ADCDR1 by serial dilution microplate method; format: functional; how it was run: as §1

| Compound | Drug uptake (Candida albicans [1]) [nmol/mg/min] | IC50 [2] [µM] | Ki [2] [µM] | Activity [3] | MIC (Candida albicans [4]) [µg/mL] | MIC (Nakaseomyces glabratus) [µg/mL] | MIC (Candida tropicalis) [µg/mL] | MIC (Saccharomyces cerevisiae [5]) [µg/mL] | MIC (Saccharomyces cerevisiae [6]) [µg/mL] |
| --- | --- | --- | --- | --- | --- | --- | --- | --- | --- |
| CCN(CC)[C@@H](CO)[C@@H](O)[C@H](O)[C@H](O)COP(=O)(O)O | 3.9 | 40 | 8 | inactive | 310 (≈ 977 µM) | 625 (≈ 1970 µM) | 625 (≈ 1970 µM) | 310 (≈ 977 µM) | 310 (≈ 977 µM) |
| OC(Cn1cncn1)(Cn1cncn1)c1ccc(F)cc1F [FLUCONAZOLE] |  |  |  |  | 8 (≈ 26.1 µM) | 16 (≈ 52.2 µM) | 16 (≈ 52.2 µM) | 4 (≈ 13.1 µM) | 32 (≈ 104 µM) |
| CCCCN(CCCC)[C@@H](CO)[C@@H](O)[C@H](O)[C@H](O)COP(=O)(O)O | 5 | 82 | 12 | inactive | 312 (≈ 836 µM) | 1250 (≈ 3350 µM) | 2500 (≈ 6700 µM) | 1250 (≈ 3350 µM) | 1250 (≈ 3350 µM) |
| CCCCN[C@@H](CO)[C@@H](O)[C@H](O)[C@H](O)COP(=O)(O)O | 3.4 | 115 | 20 | inactive | 625 (≈ 1970 µM) | 1250 (≈ 3940 µM) | 1250 (≈ 3940 µM) | 1250 (≈ 3940 µM) | 1250 (≈ 3940 µM) |
| CCN[C@@H](CO)[C@@H](O)[C@H](O)[C@H](O)COP(=O)(O)O | 2.9 | 180 | 26 | inactive | 1250 (≈ 4320 µM) | 2500 (≈ 8640 µM) | 2500 (≈ 8640 µM) | 2500 (≈ 8640 µM) | 2500 (≈ 8640 µM) |
| CCCN(CCC)[C@@H](CO)[C@@H](O)[C@H](O)[C@H](O)COP(=O)(O)O | 4.7 | 52 | 10 | inactive | 160 (≈ 463 µM) | 625 (≈ 1810 µM) | 625 (≈ 1810 µM) | 80 (≈ 232 µM) | 160 (≈ 463 µM) |
| CCCCCCN[C@@H](CO)[C@@H](O)[C@H](O)[C@H](O)COP(=O)(O)O | 4.8 | 290 | 49 | inactive | 625 (≈ 1810 µM) | 625 (≈ 1810 µM) | 310 (≈ 898 µM) | 310 (≈ 898 µM) | 310 (≈ 898 µM) |
| N[C@@H](CO)[C@@H](O)[C@H](O)[C@H](O)COP(=O)(O)O | 1.1 | 230 | 35 | inactive | 5000 (≈ 19100 µM) | 10000 (≈ 38300 µM) | 10000 (≈ 38300 µM) | 5000 (≈ 19100 µM) | 5000 (≈ 19100 µM) |
